Assay results taken from ChEMBL document CHEMBL1155482, “Synthesis, anticancer activity and apoptosis inducing ability of anthranilamide-PBD conjugates” (2010).
Counter-ions that a name gives are not always drawn. Calls of active or inactive are those of the source. The rule behind the calls is not given here.

How the values were obtained:
[1] = system: HOP-62; assay: Cytotoxicity against human HOP62 cells after 48 hrs by SRB assay; assay type: functional; conditions: HOP-62, 48 h
Procedure, shortened: (§1)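 Sulforhodamine B assay estimating cell density from cellular protein content, run on human cancer lines of lung, breast, oral, colon, cervix, ovary and prostate origin, with GI50 values derived.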

[2] = system: MCF7; assay: Cytotoxicity against human MCF7 cells after 48 hrs by SRB assay; assay type: functional; conditions: MCF7, 48 h; procedure, shortened: as §1
[3] = Cytotoxicity against human DWD cells after 48 hrs by SRB assay; assay type: functional; procedure, shortened: as §1
[4] = system: KB; assay: Cytotoxicity against human KB cells after 48 hrs by SRB assay; assay type: functional; procedure, shortened: as §1
[5] = Cytotoxicity against human Gurav cells after 48 hrs by SRB assay; assay type: functional; procedure, shortened: as §1
[6] = system: A2780; assay: Cytotoxicity against human A2780 cells after 48 hrs by SRB assay; assay type: functional; conditions: A2780, 48 h; procedure, shortened: as §1
[7] = system: COLO 205; assay: Cytotoxicity against human COLO205 cells after 48 hrs by SRB assay; assay type: functional; conditions: COLO 205, 48 h; procedure, shortened: as §1
[8] = system: SiHa; assay: Cytotoxicity against human SiHa cells after 48 hrs by SRB assay; assay type: functional; procedure, shortened: as §1
[9] = system: A549; assay: Cytotoxicity against human A549 cells after 48 hrs by SRB assay; assay type: functional; conditions: A549, 48 h; procedure, shortened: as §1
[10] = system: ZR-75-1; assay: Cytotoxicity against human ZR-75-1 cells after 48 hrs by SRB assay; assay type: functional; conditions: ZR-75-1, 48 h; procedure, shortened: as §1
[11] = system: PC-3; assay: Cytotoxicity against human PC3 cells after 48 hrs by SRB assay; assay type: functional; conditions: PC-3, 48 h; procedure, shortened: as §1
[12] = system: A-375; assay: Cell cycle arrest in human A375 cells assessed as accumulation at S phase at 1 uM by FACS analysis; assay type: functional
Procedure, shortened: (§2)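 A375 cells were exposed to compound for 24 h, and cell cycle distribution was measured by FACS. The sub-G1 peak (labelled G0) was scored as the apoptotic cell percentage and compared with untreated control cells.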

[13] = system: A-375; assay: Cell cycle arrest in human A375 cells assessed as accumulation at G0/G1 phase at 1 uM by FACS analysis; assay type: functional; procedure, shortened: as §2
[14] = system: A-375; assay: Cell cycle arrest in human A375 cells assessed as accumulation at G2/M phase at 1 uM by FACS analysis; assay type: functional; procedure, shortened: as §2
[15] = system: A-375; assay: Induction of apoptosis in human A375 cells assessed as caspase 3 activation at 1 uM after 24 hrs by fluorimetry; assay type: functional, cell-based
Procedure, shortened: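 Caspase-3 activity in treated A375 cells was measured by fluorimetry relative to untreated cells.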

[16] = system: A-375; assay: Induction of apoptosis in human A375 cells assessed as cells in dub G1 phase at 1 uM after 24 hrs by FACS analysis; assay type: functional; procedure, shortened: as §2
[17] = system: A-375; assay: Antitumor activity against human A375 cells assessed as cell viability at 1 uM after 24 hrs by MTT assay; assay type: functional, cell-based
[18] = system: A-375; assay: Induction of apoptosis in human A375 cells assessed as p53 protein expression at 1 uM after 24 hrs by Western blotting; assay type: functional, cell-based
Procedure, shortened: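 A375 cells were treated for 24 h, and lysates were probed for p53 by western blot with a p53-specific antibody. Untreated cells served as control and β-actin as loading control.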

[19] = target: T1, Type II restriction enzyme BamHI (Bacillus amyloliquefaciens) (UniProt P23940); assay: Inhibition of Bacillus amyloliquifaction Bam H1-mediated restriction digestion of pBR322 at 4 uM by RED 100 assay
T1 sequence (whole entry): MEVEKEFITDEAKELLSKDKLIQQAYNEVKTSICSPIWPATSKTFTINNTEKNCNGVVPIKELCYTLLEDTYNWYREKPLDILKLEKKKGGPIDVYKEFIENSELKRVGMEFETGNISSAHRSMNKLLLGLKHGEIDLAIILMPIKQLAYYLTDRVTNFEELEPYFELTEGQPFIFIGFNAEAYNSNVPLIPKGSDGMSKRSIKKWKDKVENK
Procedure, shortened: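 Restriction enzyme digestion (RED 100) of vector DNA by BamHI after exposure to compound at 2, 4, 8, 16 and 32 micromolar, with controls of vector cut without compound and uncut vector DNA.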

| inhibition [19] | SMILES | GI50 [1] [nM] | GI50 [2] [nM] | GI50 [3] [nM] | GI50 [4] [nM] | GI50 [5] [nM] | GI50 [6] [nM] | GI50 [7] [nM] | GI50 [8] [nM] | GI50 [9] [nM] | GI50 [10] [nM] | GI50 [11] [nM] | Activity [12] [%] | Activity [13] [%] | Activity [14] [%] | Activity [15] | Activity [16] [%] | Activity [17] | Activity [18] |
| --- | --- | --- | --- | --- | --- | --- | --- | --- | --- | --- | --- | --- | --- | --- | --- | --- | --- | --- | --- |
| – | COc1cccc2c1C(=O)c1c(O)c3c(c(O)c1C2=O)C[C@@](O)(C(=O)CO)C[C@@H]3O[C@H]1C[C@H](N)[C@H](O)[C@H](C)O1 [DOXORUBICIN HYDROCHLORIDE] | 140 | 170 | 100 | 170 | 170 | 160 | 140 | 170 | – | – | – | – | – | – | – | – | – | – |
| – | COc1cc2c(cc1OCCCN1CCN(C(=O)c3ccccc3NCc3ccc4ccccc4c3)CC1)N=C[C@@H]1CCCN1C2=O | 1700 | 140 | 140 | 150 | 170 | 170 | 180 | 160 | 170 | 150 | 140 | 6.32 | 83.66 | 6.32 | Active | 5.486 | Active | – |
| – | COc1cc2c(cc1OCCCCCCN1CCN(C(=O)c3ccccc3NCc3cc(OC)c(OC)c(OC)c3)CC1)N=C[C@@H]1CCCN1C2=O | 1900 | 140 | 150 | 150 | 170 | 170 | 160 | 1800 | 180 | 180 | 160 | – | – | – | – | – | – | – |
| – | COc1cc2c(cc1OCCCCCN1CCN(C(=O)c3ccccc3NCc3ccncc3)CC1)N=C[C@@H]1CCCN1C2=O | 2300 | 160 | 150 | 150 | 170 | 170 | 25000 | 1800 | 2000 | 2000 | 170 | – | – | – | – | – | – | – |
| – | COc1cc2c(cc1OCCCN1CCN(C(=O)c3ccccc3NCc3ccncc3)CC1)N=C[C@@H]1CCCN1C2=O | 2200 | 130 | 170 | 150 | 180 | 190 | 190 | 1800 | 2000 | 180 | 1800 | – | – | – | – | – | – | – |
| – | COc1cc2c(cc1OCCCCCN1CCN(C(=O)c3ccccc3NCc3coc4ccccc4c3=O)CC1)N=C[C@@H]1CCCN1C2=O | 1800 | 140 | 160 | 150 | 170 | 180 | 2400 | 130 | 160 | 160 | 140 | 13.34 | 81.9 | 6.68 | Active | 3.483 | Active | – |
| – | COc1cc2c(cc1OCCCCCN1CCN(C(=O)c3cc(Cl)ccc3NCc3ccc4ccccc4c3)CC1)N=C[C@@H]1CCCN1C2=O | 2000 | 140 | 170 | 140 | 170 | 180 | 29000 | 1800 | 2000 | 180 | 170 | – | – | – | – | – | – | – |
| – | COc1cc2c(cc1OCCCCCN1CCN(C(=O)c3cc(Cl)ccc3NCc3coc4ccccc4c3=O)CC1)N=C[C@@H]1CCCN1C2=O | 1800 | 150 | 170 | 160 | 170 | 180 | 2300 | 160 | 170 | 160 | 160 | – | – | – | – | – | – | – |
| Active | COc1cc2c(cc1OCCCCCN1CCN(C(=O)c3ccccc3NCc3ccc4ccccc4c3)CC1)N=C[C@@H]1CCCN1C2=O | 1800 | 130 | 130 | 130 | 140 | 140 | 150 | 150 | 170 | 150 | 140 | 7.09 | 91.94 | 1.97 | Active | 7.333 | Active | Active |
| – | COc1cc2c(cc1OCCCCCN1CCN(C(=O)c3ccccc3NCc3cc(OC)c(OC)c(OC)c3)CC1)N=C[C@@H]1CCCN1C2=O | 1900 | 140 | 140 | 140 | 160 | 160 | 2200 | 170 | 1900 | 160 | 140 | – | – | – | – | – | – | – |
| – | O=C(c1ccccc1NCc1coc2ccccc2c1=O)N1CCNCC1 | – | – | – | – | – | – | – | – | – | – | – | 18.53 | 68.39 | 15.45 | – | 1.15 | Active | – |
| – | COc1cc2c(cc1OCCCN1CCN(C(=O)c3ccccc3NCc3cc(OC)c(OC)c(OC)c3)CC1)N=C[C@@H]1CCCN1C2=O | 2100 | 140 | 150 | 150 | 170 | 180 | 170 | 170 | 2000 | 170 | 160 | – | – | – | – | – | – | – |
| – | COc1cc2c(cc1OCCCCCCN1CCN(C(=O)c3ccccc3NCc3ccc4ccccc4c3)CC1)N=C[C@@H]1CCCN1C2=O | 1900 | 140 | 160 | 150 | 170 | 190 | 180 | 150 | 170 | 160 | 150 | – | – | – | – | – | – | – |
| – | O=C(c1ccccc1NCc1ccc2ccccc2c1)N1CCNCC1 | – | – | – | – | – | – | – | – | – | – | – | 14.56 | 72.22 | 14.78 | – | 1.233 | Active | – |
| – | COc1cc2c(cc1OCCCCCCN1CCN(C(=O)c3ccccc3NCc3ccncc3)CC1)N=C[C@@H]1CCCN1C2=O | 25000 | 150 | 170 | 150 | 180 | 190 | 2600 | 1900 | 2200 | 2000 | 1800 | – | – | – | – | – | – | – |
| – | COc1cc2c(cc1O)N=C[C@@H]1CCCN1C2=O | 150 | 170 | – | 170 | 160 | 140 | 110 | 170 | 160 | – | 200 | 23.08 | 67.67 | 12.19 | Active | 2.683 | Active | – |
